Test [1] has as its target T1, Adenosine receptor A2a (Homo sapiens, UniProt P29274). In words: Displacement of [3H]-ZM241385 from human adenosine A2A receptor expressed in CHO cell membranes at 1 uM after 60 mins by scintillation counting analysis. Background: Displacement assays read how much labelled ligand stays bound in the presence of the test substance.
Test [2] deals with T2, Adenosine receptor A1 (Homo sapiens, UniProt P30542).
T2 sequence (P30542 whole entry): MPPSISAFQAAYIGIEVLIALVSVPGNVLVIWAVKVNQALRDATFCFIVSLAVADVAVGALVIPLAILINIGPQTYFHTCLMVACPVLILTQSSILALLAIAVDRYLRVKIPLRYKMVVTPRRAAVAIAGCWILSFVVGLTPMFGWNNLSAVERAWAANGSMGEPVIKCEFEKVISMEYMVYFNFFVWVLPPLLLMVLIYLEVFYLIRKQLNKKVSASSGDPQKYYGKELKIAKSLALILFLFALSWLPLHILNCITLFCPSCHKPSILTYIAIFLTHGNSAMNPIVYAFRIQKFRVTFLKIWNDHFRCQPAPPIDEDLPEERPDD
In words: Displacement of [3H]DPCPX from human adenosine A1 receptor expressed in CHO cell membranes after 90 mins by scintillation counting analysis. In outline: (§1)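 Hypotonic-lysed (5 mM Tris HCl, 1 mM EDTA, pH 7.4), 40000 g pelleted hA1-CHO membranes, 50 µg protein/100 µl, with 1 nM [3H]DPCPX, 90 min, 25°C, 50 mM Tris HCl pH 7.4; nonspecific with 1 µM DPCPX; GF/B filtration, scintillation. Ki via Cheng–Prusoff, four assays in triplicate; I% at 1 μM.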

The target of test [3] is T3, Adenosine receptor A2b (Homo sapiens) (UniProt P29275).
T3 sequence (whole entry): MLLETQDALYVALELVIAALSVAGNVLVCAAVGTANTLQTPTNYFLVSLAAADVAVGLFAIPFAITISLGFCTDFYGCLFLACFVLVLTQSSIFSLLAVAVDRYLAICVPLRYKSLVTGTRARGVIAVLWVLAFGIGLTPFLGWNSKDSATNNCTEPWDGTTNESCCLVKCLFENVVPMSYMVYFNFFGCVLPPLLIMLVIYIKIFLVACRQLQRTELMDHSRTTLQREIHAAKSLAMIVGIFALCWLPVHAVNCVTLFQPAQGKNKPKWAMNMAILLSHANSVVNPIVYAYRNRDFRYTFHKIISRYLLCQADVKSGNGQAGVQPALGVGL
Kind of test: Agonist activity at human adenosine A2B receptor expressed in CHO cell membranes assessed as induction of cAMP accumulation at 1 uM by AlphaScreen assay relative to NECA. It counts as functional, cell-based. The essentials: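 Whole adherent hA2B-transfected CHO cells (DMEM/F12, 10% FCS, G418), trypsin-detached, in HBSS with 5 mM HEPES, 0.5 mM Ro 20-1724, 0.1% BSA; test compound at 1 μM alone; cAMP by AlphaScreen; efficacy expressed relative to NECA 1 μM taken as 100%.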
A general note: Changes in cAMP serve as a functional read-out for many G protein-coupled receptors.

The target in test [4] is T4, Adenosine receptor A3 (Homo sapiens, UniProt P0DMS8).
T4 sequence (P0DMS8 whole entry): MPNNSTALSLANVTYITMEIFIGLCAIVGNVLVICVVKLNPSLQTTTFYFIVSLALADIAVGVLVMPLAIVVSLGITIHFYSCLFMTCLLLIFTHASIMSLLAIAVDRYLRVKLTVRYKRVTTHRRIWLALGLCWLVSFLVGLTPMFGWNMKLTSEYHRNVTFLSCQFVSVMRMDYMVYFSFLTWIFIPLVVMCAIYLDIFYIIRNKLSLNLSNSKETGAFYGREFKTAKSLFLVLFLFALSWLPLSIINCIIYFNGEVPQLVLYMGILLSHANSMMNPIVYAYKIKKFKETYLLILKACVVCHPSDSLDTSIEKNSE
Kind of test: Displacement of [125I]-ABMECA from human adenosine A3 receptor expressed in CHO cell membranes after 120 mins by scintillation counting analysis. In outline: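 Membranes of hA3-CHO cells, 50 µg protein/100 µl, incubated 120 min at 4°C with 0.5 nM [125I]AB-MECA in 50 mM Tris HCl pH 7.4, 10 mM MgCl2, 1 mM EDTA; 1 µM AB-MECA for nonspecific; filter separation, counted. Ki by Cheng–Prusoff, four assays in triplicate; I% at 1 μM.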

Test [5] deals with T5, Adenosine receptor A2b (Homo sapiens, UniProt P29275).
T5 sequence (P29275 whole entry): T3 sequence (whole entry)
Kind of test: Agonist activity at human adenosine A2B receptor expressed in CHO cell membranes assessed as induction of cAMP accumulation by AlphaScreen assay. It counts as functional, cell-based. The essentials:
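Intact hA2B-transfected CHO cells, trypsin-detached, stimulated in HBSS/5 mM HEPES/0.5 mM Ro 20-1724/0.1% BSA with compound alone at 1 nM–1 μM; cAMP read by AlphaScreen kit; EC50 from four separate assays each in triplicate, mean ± SEM.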

The species entered for test [6] is Homo sapiens. Kind of test: Selectivity index, ratio of Ki for human adenosine A1 receptor to EC50 for human adenosine A2B receptor.
Test [7] is filed under the species Homo sapiens. Kind of test: Selectivity index, ratio of Ki for human adenosine A2A receptor to EC50 for human adenosine A2B receptor.
For test [8], the species on record is Homo sapiens. In words: Selectivity index, ratio of Ki for human adenosine A3 receptor to EC50 for human adenosine A2B receptor.
In test [9] the target is T1, Adenosine receptor A2a. In words: Displacement of [3H]-ZM241385 from human adenosine A2A receptor expressed in CHO cell membranes after 60 mins by scintillation counting analysis.
Test [10] has as its target T6, Adenosine receptor A1 (Homo sapiens) (UniProt P30542).
T6 sequence (whole entry): T2 sequence (P30542 whole entry)
Kind of test: Displacement of [3H]DPCPX from human adenosine A1 receptor expressed in CHO cell membranes at 1 uM after 90 mins by scintillation counting analysis. In outline:
as §1

We go through four compounds from ChEMBL document CHEMBL4196073, “The aminopyridine-3,5-dicarbonitrile core for the design of new non-nucleoside-like agonists of the human adenosine A2B receptor” (Eur J Med Chem, 2018).

T1 sequence (P29274 whole entry): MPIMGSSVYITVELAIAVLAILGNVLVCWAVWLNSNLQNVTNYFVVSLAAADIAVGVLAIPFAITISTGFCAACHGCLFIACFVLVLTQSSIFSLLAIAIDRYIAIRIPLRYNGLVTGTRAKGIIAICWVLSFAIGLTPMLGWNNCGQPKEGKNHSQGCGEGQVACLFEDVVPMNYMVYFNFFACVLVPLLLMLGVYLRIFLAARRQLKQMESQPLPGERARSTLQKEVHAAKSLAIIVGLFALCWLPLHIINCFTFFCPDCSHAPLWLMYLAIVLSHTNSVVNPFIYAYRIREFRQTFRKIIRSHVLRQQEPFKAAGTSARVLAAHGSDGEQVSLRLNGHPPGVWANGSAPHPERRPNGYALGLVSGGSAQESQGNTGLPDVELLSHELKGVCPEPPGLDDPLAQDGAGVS

With `CCOc1ccc(-c2c(C#N)c(N)nc(SCC(=O)NC)c2C#N)cc1`, the inhibition in [1] stood at 8%. Besides, the figures for the Ki in [2] and in test [4] were 0.104 µM and 0.834 µM, respectively. For the same compound, the Efficacy in test [3] came out at 48%. Moreover, in [5], the EC50 is 0.211 µM.

On to `N#Cc1c(N)nc(SCc2ncc[nH]2)c(C#N)c1-c1ccc(OCC2CC2)cc1`, for which the Ki is 0.235 µM in test [2], 0.474 µM in [4] and 0.764 µM in [9]. For the same compound, the Efficacy in test [3] was determined as 70%. For the same compound, in test [5], the EC50 stood at 0.0095 µM. Moreover, the Selectivity Index in test [6] worked out at 25; in [7], 80; in test [8] it was 50.

`CCOc1ccc(-c2c(C#N)c(N)nc(SCc3ncc[nH]3)c2C#N)cc1`: the figures for the Ki in [2], in [4] and in test [9] were 0.0082 µM, 0.085 µM and 0.221 µM, respectively. Also, the Efficacy in test [3] was 62%. In addition, the EC50 in test [5] is 0.0117 µM.

`CC(=O)Nc1ccc(-c2c(C#N)c(N)nc(SCC(N)=O)c2C#N)cc1`: the Efficacy in [3] turned out to be 92%. Moreover, the Ki was 0.742 µM in test [4] and 0.572 µM in test [9]. In addition, the EC50 in test [5] stood at 0.164 µM. In addition, in test [10], the inhibition was 17%.

For orientation: inhibition means the percentage by which the read-out fell short of the control. Lower therefore signals little suppression. A word on the Ki: it is the equilibrium dissociation constant of an inhibitor or competing ligand from its target. For orientation: EC50 means the concentration needed to bring the measured effect to its halfway point.
